{"source": "ChEMBL document CHEMBL4402601", "about": "“Discovery of a Silicon-Containing Pan-Genotype Hepatitis C Virus NS5A Inhibitor” (J Med Chem, 2020)", "key": {"[1]": {"test_system": "Hepatitis C virus", "test": "Antiviral activity against Hepatitis C virus subtype 1a H77 subgenomic replicon expressing NS5A L31M mutant infected in human HuH7 cells assessed as reduction in viral replication incubated for 3 days by luciferase reporter gene assay", "format": "functional, organism-based, Hepacivirus hominis", "details": "subtype 1a H77, Huh-7, 72 h", "procedure,_shortened": "(§1)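 NS5A resistance-associated variants introduced into GT1a-H77 or GT1b-Con1 replicons. In transient assays, each variant replicon was electroporated into a Huh-7-derived cell line. Inhibition measured as drop in luciferase signal. Percent inhibition computed per concentration; EC50 from 4-parameter logistic nonlinear fit. Fold resistance is variant EC50 relative to the matching reference replicon.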"}, "[2]": {"test": "Ratio of drug distribution in rat liver to drug distribution in rat plasma measured after 8 hrs by UPLC-MS/MS analysis", "format": "ADME, cell-free", "procedure,_shortened": "(§2)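 Oral dosing in mice and rats; compound measured in plasma and liver by UPLC-MS/MS at each time point, n = 3 (mean ± SD). LPR is mean liver concentration divided by mean plasma concentration.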"}, "[3]": {"test": "Drug distribution in mouse plasma at 10 mg/kg, po incubated for 3 hrs by UPLC-MS/MS analysis", "format": "ADME, organism-based", "procedure,_shortened": "as §2"}, "[4]": {"test_system": "Hepatitis C virus", "test": "Antiviral activity against Hepatitis C virus subtype 1b Con1 replicon expressing NS5A L31V mutant infected in human HuH7 cells assessed as reduction in viral replication incubated for 3 days by luciferase reporter gene assay", "format": "functional, organism-based, Hepacivirus hominis", "details": "subtype 1b Con1, Huh-7, 72 h", "procedure,_shortened": "as §1"}, "[5]": {"test": "Half life in dog at 5 mg/kg, po by UPLC-MS/MS analysis", "format": "ADME, organism-based, Canis lupus familiaris", "details": "in vivo"}, "[6]": {"test": "Drug distribution in rat plasma at 10 mg/kg, po incubated for 8 hrs by UPLC-MS/MS analysis", "format": "ADME, organism-based", "procedure,_shortened": "as §2"}, "[7]": {"test": "Drug distribution in mouse liver at 10 mg/kg, po incubated for 3 hrs by UPLC-MS/MS analysis", "format": "ADME, organism-based", "details": "read-out: Drug uptake", "procedure,_shortened": "as §2"}, "[8]": {"test_system": "Hepatitis C virus", "test": "Antiviral activity against Hepatitis C virus subtype 1b Con1 subgenomic replicon expressing NS5A infected in human HuH7 cells assessed as reduction in viral replication incubated for 3 days by luciferase reporter gene assay", "format": "functional, organism-based, Hepacivirus hominis", "details": "subtype 1b Con1, Huh-7, 72 h", "procedure,_shortened": "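HCV replicon cell assay; inhibition of replication read as decrease in luciferase signal. Percent inhibition computed at each compound concentration; EC50 (pM) from nonlinear regression fit to a 4-parameter logistic equation. Values are means of triplicate wells, with each experiment run at least twice.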"}, "[9]": {"test_system": "Hepatitis C virus", "test": "Antiviral activity against Hepatitis C virus subtype 1a H77 subgenomic replicon expressing NS5A L31V mutant infected in human HuH7 cells assessed as reduction in viral replication incubated for 3 days by luciferase reporter gene assay", "format": "functional, organism-based, Hepacivirus hominis", "details": "subtype 1a H77, Huh-7, 72 h", "procedure,_shortened": "as §1"}, "[10]": {"test_system": "Hepatitis C virus", "test": "Antiviral activity against Hepatitis C virus subtype 1b Con1 replicon expressing NS5A L31W mutant infected in human HuH7 cells assessed as reduction in viral replication incubated for 3 days by luciferase reporter gene assay", "format": "functional, organism-based, Hepacivirus hominis", "details": "subtype 1b Con1, Huh-7, 72 h", "procedure,_shortened": "as §1"}, "[11]": {"test_system": "Hepatitis C virus", "test": "Resistance index, ratio of EC50 for Hepatitis C virus subtype 1a H77 subgenomic replicon expressing NS5A Y93N mutant infected in human HuH7 cells to EC50 for Hepatitis C virus subtype 1a H77 subgenomic replicon expressing NS5A infected in human HuH7 cells", "format": "functional, Hepacivirus hominis"}, "[12]": {"test_system": "Hepatitis C virus", "test": "Antiviral activity against Hepatitis C virus subtype 1b Con1 replicon expressing NS5A Y93H mutant infected in human HuH7 cells assessed as reduction in viral replication incubated for 3 days by luciferase reporter gene assay", "format": "functional, organism-based, Hepacivirus hominis", "details": "subtype 1b Con1, Huh-7, 72 h", "procedure,_shortened": "as §1"}, "[13]": {"test": "Drug distribution in mouse plasma at 10 mg/kg, po incubated for 0.5 hrs by UPLC-MS/MS analysis", "format": "ADME, organism-based", "procedure,_shortened": "as §2"}, "[14]": {"test": "Volume of distribution in mouse at 2 mg/kg, iv by UPLC-MS/MS analysis", "format": "ADME, organism-based", "details": "in vivo", "procedure,_shortened": "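Mice fasted overnight, given a single 2 mg/kg iv dose. Vehicle was the oral formulation (2:2:96 alcohol:Tween 80:glucose injection) diluted 2.5-fold with 10% glucose injection. Plasma concentrations measured by UPLC-MS/MS.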"}, "[15]": {"test": "MRT in dog at 5 mg/kg, po by UPLC-MS/MS analysis", "format": "ADME, organism-based, Canis lupus familiaris", "details": "in vivo"}, "[16]": {"test": "Tmax in mouse at 10 mg/kg, po by UPLC-MS/MS analysis", "format": "ADME, organism-based", "details": "in vivo", "procedure,_shortened": "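Mice fasted overnight, given a single 10 mg/kg oral dose in 2:2:96 (v/v) alcohol:Tween 80:glucose injection. Plasma concentrations measured by UPLC-MS/MS.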"}, "[17]": {"test": "Metabolic stability in rat liver microsomes assessed as compound remaining at 1 uM incubated for 60 mins by UPLC-MS/MS analysis", "format": "ADME, Microsome", "details": "read-out: Stability", "procedure,_shortened": "(§3)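 Pooled mouse, rat or human liver microsomes (0.5 mg/mL) with 1 μM compound, 1 mM NADPH, 5 mM MgCl₂ and 100 mM potassium phosphate pH 7.4. Pre-incubated 5 min at 37 °C, started with NADPH, then run 60 min at 37 °C. Quenched with ice-cold acetonitrile containing internal standard; parent remaining measured by UPLC-MS/MS.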"}, "[18]": {"test": "Metabolic stability in human liver microsomes assessed as compound remaining at 1 uM incubated for 60 mins by UPLC-MS/MS analysis", "format": "ADME, Microsome", "details": "read-out: Stability", "procedure,_shortened": "as §3"}, "[19]": {"test": "Drug distribution in rat liver at 10 mg/kg, po incubated for 3 hrs by UPLC-MS/MS analysis", "format": "ADME, organism-based", "details": "read-out: Drug uptake", "procedure,_shortened": "as §2"}, "[20]": {"test_system": "Hepatitis C virus", "test": "Antiviral activity against Hepatitis C virus subtype 1a H77 subgenomic replicon expressing NS5A Y93N mutant infected in human HuH7 cells assessed as reduction in viral replication incubated for 3 days by luciferase reporter gene assay", "format": "functional, organism-based, Hepacivirus hominis", "details": "subtype 1a H77, Huh-7, 72 h", "procedure,_shortened": "as §1"}, "[21]": {"test_system": "Hepatitis C virus", "test": "Resistance index, ratio of EC50 for Hepatitis C virus subtype 1b Con1 subgenomic replicon expressing NS5A L31V mutant infected in human HuH7 cells to EC50 for Hepatitis C virus subtype 1b Con1 subgenomic replicon expressing NS5A infected in human HuH7 cells", "format": "functional, Hepacivirus hominis"}, "[22]": {"test": "Ratio of drug distribution in mouse liver to drug distribution in mouse plasma measured after 3 hrs by UPLC-MS/MS analysis", "format": "ADME, cell-free", "procedure,_shortened": "as §2"}, "[23]": {"test": "Oral bioavailability in mouse at 10 mg/kg by UPLC-MS/MS analysis", "format": "ADME, organism-based", "details": "in vivo", "procedure,_shortened": "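Overnight-fasted mice given a single 10 mg/kg oral dose in 2:2:96 (v/v) alcohol : Tween 80 : glucose injection. Plasma levels by UPLC-MS/MS. Bioavailability derived against a 2 mg/kg iv arm using the same formulation diluted 2.5 times with 10% glucose injection.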"}, "[24]": {"test_system": "Hepatitis C virus", "test": "Antiviral activity against Hepatitis C virus subtype 1a H77 subgenomic replicon expressing NS5A Y93C mutant infected in human HuH7 cells assessed as reduction in viral replication incubated for 3 days by luciferase reporter gene assay", "format": "functional, organism-based, Hepacivirus hominis", "details": "subtype 1a H77, Huh-7, 72 h", "procedure,_shortened": "as §1"}, "[25]": {"test_system": "Hepatitis C virus", "test": "Resistance index, ratio of EC50 for Hepatitis C virus subtype 1a H77 subgenomic replicon expressing NS5A L31M mutant infected in human HuH7 cells to EC50 for Hepatitis C virus subtype 1a H77 subgenomic replicon expressing NS5A infected in human HuH7 cells", "format": "functional, Hepacivirus hominis", "procedure,_shortened": "as §1"}, "[26]": {"test_system": "Hepatitis C virus", "test": "Resistance index, ratio of EC50 for Hepatitis C virus subtype 1a H77 subgenomic replicon expressing NS5A M28T mutant infected in human HuH7 cells to EC50 for Hepatitis C virus subtype 1a H77 subgenomic replicon expressing NS5A infected in human HuH7 cells", "format": "functional, Hepacivirus hominis"}, "[27]": {"test_system": "Hepatitis C virus", "test": "Antiviral activity against Hepatitis C virus subtype 1a H77 subgenomic replicon expressing NS5A Y93H mutant infected in human HuH7 cells assessed as reduction in viral replication incubated for 3 days by luciferase reporter gene assay", "format": "functional, organism-based, Hepacivirus hominis", "details": "subtype 1a H77, Huh-7, 72 h", "procedure,_shortened": "as §1"}, "[28]": {"test_system": "Hepatitis C virus", "test": "Antiviral activity against Hepatitis C virus subtype 4a subgenomic replicon expressing NS5A infected in human HuH7 cells assessed as reduction in viral replication incubated for 3 days by luciferase reporter gene assay", "format": "functional, organism-based, Hepacivirus hominis", "details": "Huh-7, 72 h"}}}
{"smiles": "COC(=O)N[C@H](C(=O)N1CCC[C@H]1C(=O)Nc1ccc([C@@H]2CC[C@@H](c3ccc(NC(=O)[C@@H]4CCCN4C(=O)[C@@H](NC(=O)OC)[C@@H](C)OC)cc3)N2c2cc(F)c(N3CC[Si](C)(C)CC3)c(F)c2)cc1)[C@@H](C)OC", "values": [{"measurement": "EC50", "setting": "[1]", "value": 0.0122, "unit": "nM"}, {"measurement": "Kp at 8 h", "setting": "[2]", "value": 10.7}, {"measurement": "concentration at 3 h", "setting": "[3]", "value": 308, "unit": "ng/mL"}, {"measurement": "EC50", "setting": "[4]", "value": 0.00381, "unit": "nM"}, {"measurement": "half-life", "setting": "[5]", "value": 21.2, "unit": "h"}, {"measurement": "concentration at 8 h", "setting": "[6]", "value": 16.4, "unit": "ng/mL"}, {"measurement": "concentration at 3 h", "setting": "[7]", "value": 1580, "unit": "ng/g"}, {"measurement": "EC50", "setting": "[8]", "value": 0.0017, "unit": "nM"}, {"measurement": "EC50", "setting": "[9]", "value": 0.027, "unit": "nM"}, {"measurement": "EC50", "setting": "[10]", "value": 0.0191, "unit": "nM"}, {"measurement": "Ratio EC50", "setting": "[11]", "value": ">203"}, {"measurement": "EC50", "setting": "[12]", "value": 0.0204, "unit": "nM"}, {"measurement": "concentration at 0.5 h", "setting": "[13]", "value": 160, "unit": "ng/mL"}, {"measurement": "Vd", "setting": "[14]", "value": 1.56, "unit": "L/kg"}, {"measurement": "MRT", "setting": "[15]", "value": 17.5, "unit": "h"}, {"measurement": "Tmax", "setting": "[16]", "value": 7.3, "unit": "h"}, {"measurement": "remaining at 1 h, 1 µM", "setting": "[17]", "value": 76.3, "unit": "%"}, {"measurement": "remaining at 1 h, 1 µM", "setting": "[18]", "value": 80.9, "unit": "%"}, {"measurement": "concentration at 3 h", "setting": "[19]", "value": 1110, "unit": "ng/g"}, {"measurement": "EC50", "setting": "[20]", "value": "> 0.25", "unit": "nM"}, {"measurement": "Ratio EC50", "setting": "[21]", "value": 2.3}, {"measurement": "Kp at 3 h", "setting": "[22]", "value": 24.6}, {"measurement": "bioavailability", "setting": "[23]", "value": 7.2, "unit": "%"}, {"measurement": "EC50", "setting": "[24]", "value": "> 0.25", "unit": "nM"}, {"measurement": "Ratio EC50", "setting": "[25]", "value": 9.9}, {"measurement": "Ratio EC50", "setting": "[26]", "value": 1.9}, {"measurement": "EC50", "setting": "[27]", "value": "> 1", "unit": "nM"}, {"measurement": "EC50", "setting": "[28]", "value": 0.00033, "unit": "nM"}]}
